In brackets after ≈: the same amount, converted by molar mass. Activity calls are given as the source filed them. No cut-off for these calls is given here.
Key:
Assay type in all cases: functional, cell-based
KB [1] = assay: Cytotoxicity against human KB cells after 3 days by SRB assay; conditions: for EC50: 72 h
How it was run: (§1)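 Cells grown in RPMI-1640 with HEPES, 0.25% sodium bicarbonate, 10% FBS and kanamycin. Freshly trypsinized cells were seeded at 1500–7500 per well and compounds added from DMSO-diluted stock. After 3 days, attached cells were fixed with cold 50% TCA, stained with 0.4% SRB, and absorbance read after dye solubilization. EC50 = 50% growth reduction, averaged over ≥3 independent determinations.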

PC-3 = assay: Cytotoxicity against human PC3 cells after 3 days by SRB assay; conditions: for EC50: PC-3, 72 h; how it was run: as §1
KB [2] = assay: Cytotoxicity against vinblastine-resistant human KB cells after 3 days by SRB assay; conditions: in the assay text read “vincristine-resistant” for “vinblastine-resistant”; for EC50: 72 h; how it was run: as §1
MCF7 = assay: Cytotoxicity against human MCF7 cells after 3 days by SRB assay; conditions: for EC50: MCF7, 72 h; how it was run: as §1

Row | Structure (SMILES) | EC50 (KB [1]) | EC50 (PC-3) | EC50 (KB [2]) | EC50 (MCF7) | Activity (KB [1]) | Activity (PC-3) | Activity (KB [2]) | Activity (MCF7)
1 | COc1ccc(/C=C/C(=O)c2cccs2)c(CN2CCCCC2)c1O | 2.93 µg/mL (≈ 8.2 µM) | 2.02 µg/mL (≈ 5.65 µM) | 2.09 µg/mL (≈ 5.85 µM) | 0.11 µg/mL (≈ 0.308 µM) | – | – | – | –
2 | CC(C)Oc1ccc(C(=O)/C=C/c2cccs2)c(O)c1CN1CCOCC1 | 5.12 µg/mL (≈ 13.2 µM) | 2.8 µg/mL (≈ 7.23 µM) | 1.45 µg/mL (≈ 3.74 µM) | 0.66 µg/mL (≈ 1.7 µM) | – | – | – | –
3 | COc1cc(O)c(C(=O)/C=C/c2ccco2)cc1CN1CCOCC1 | 13.5 µg/mL (≈ 39.4 µM) | 16.8 µg/mL (≈ 48.9 µM) | 8.12 µg/mL (≈ 23.6 µM) | 1.51 µg/mL (≈ 4.4 µM) | – | – | – | –
4 | COc1ccc(/C=C/C(=O)c2ccco2)c(CN2CCCCC2)c1O | 5.18 µg/mL (≈ 15.2 µM) | 3.07 µg/mL (≈ 8.99 µM) | 2.61 µg/mL (≈ 7.64 µM) | 0.47 µg/mL (≈ 1.38 µM) | – | – | – | –
5 | O=C(/C=C/c1ccccn1)c1ccc(O)c(CN2CCOCC2)c1O | 1.54 µg/mL (≈ 4.52 µM) | 0.95 µg/mL (≈ 2.79 µM) | 0.8 µg/mL (≈ 2.35 µM) | 0.08 µg/mL (≈ 0.235 µM) | – | – | – | –
6 | O=C(/C=C/c1cccs1)c1ccc(O)c(CN2CCOCC2)c1 | 5.14 µg/mL (≈ 15.6 µM) | 6.49 µg/mL (≈ 19.7 µM) | 2.58 µg/mL (≈ 7.83 µM) | 5.62 µg/mL (≈ 17.1 µM) | – | – | – | –
7 | O=C(/C=C/c1ccccn1)c1ccc(CN2CCOCC2)c(O)c1CN1CCOCC1 | 0.82 µg/mL (≈ 1.94 µM) | 0.44 µg/mL (≈ 1.04 µM) | 0.71 µg/mL (≈ 1.68 µM) | 0.46 µg/mL (≈ 1.09 µM) | – | – | – | –
8 | COc1ccc(/C=C/C(=O)c2cccnc2)c(CN2CCCCC2)c1O | 6.14 µg/mL (≈ 17.4 µM) | 6.77 µg/mL (≈ 19.2 µM) | 2.64 µg/mL (≈ 7.49 µM) | 0.3 µg/mL (≈ 0.851 µM) | – | – | – | –
9 | O=C(/C=C/c1ccco1)c1ccc(O)c(CN2CCOCC2)c1 | 6.12 µg/mL (≈ 19.5 µM) | 7.43 µg/mL (≈ 23.7 µM) | 3.27 µg/mL (≈ 10.4 µM) | 4.87 µg/mL (≈ 15.5 µM) | – | – | – | –
10 | O=C(/C=C/c1ccccn1)c1ccc(CN2CCOCC2)c(O)c1 | 1.3 µg/mL (≈ 4.01 µM) | 0.83 µg/mL (≈ 2.56 µM) | 0.68 µg/mL (≈ 2.1 µM) | 0.43 µg/mL (≈ 1.33 µM) | – | – | – | –
11 | CC(C)Oc1cc(O)c(C(=O)/C=C/c2cccs2)cc1CN1CCOCC1 | 9.44 µg/mL (≈ 24.4 µM) | 4.04 µg/mL (≈ 10.4 µM) | 5.02 µg/mL (≈ 13 µM) | 0.24 µg/mL (≈ 0.619 µM) | – | – | – | –
12 | CCOc1cc(O)c(C(=O)/C=C/c2ccc(C)o2)cc1CN1CCOCC1 | – | – | – | – | inactive | inactive | inactive | inactive
13 | CCOc1cc(O)c(C(=O)/C=C/c2cccnc2)cc1CN1CCOCC1 | – | – | – | 10.6 µg/mL (≈ 28.8 µM) | inactive | inactive | inactive | –
14 | O=C(/C=C/c1ccccc1)c1ccc(O)c(CN2CCOCC2)c1 | 2.11 µg/mL (≈ 6.52 µM) | 0.18 µg/mL (≈ 0.557 µM) | 0.69 µg/mL (≈ 2.13 µM) | 0.15 µg/mL (≈ 0.464 µM) | – | – | – | –
15 | CCOc1cc(O)c(C(=O)/C=C/c2ccco2)cc1CN1CCOCC1 | – | – | – | 20 µg/mL (≈ 56 µM) | inactive | inactive | inactive | –
16 | O=C(/C=C/c1cccnc1)c1ccc(O)c(CN2CCOCC2)c1 | 2.11 µg/mL (≈ 6.5 µM) | 0.68 µg/mL (≈ 2.1 µM) | 0.69 µg/mL (≈ 2.13 µM) | 0.29 µg/mL (≈ 0.894 µM) | – | – | – | –
17 | O=C(/C=C/c1ccccc1)c1cccc(O)c1CN1CCOCC1 | 0.83 µg/mL (≈ 2.57 µM) | 0.33 µg/mL (≈ 1.02 µM) | 0.36 µg/mL (≈ 1.11 µM) | 0.28 µg/mL (≈ 0.866 µM) | – | – | – | –
18 | COc1cc(O)c(C(=O)/C=C/c2cccs2)cc1CN1CCOCC1 | 7.75 µg/mL (≈ 21.6 µM) | 6.6 µg/mL (≈ 18.4 µM) | 6.25 µg/mL (≈ 17.4 µM) | 3.12 µg/mL (≈ 8.68 µM) | – | – | – | –

Row | Structure (SMILES) | EC50 (KB [1]) | EC50 (PC-3) | EC50 (KB [2]) | EC50 (MCF7) | Activity (KB [1]) | Activity (PC-3) | Activity (KB [2]) | Activity (MCF7)
19 | Cc1ccsc1/C=C/C(=O)c1cc(CN2CCOCC2)c(O)c(CN2CCOCC2)c1 | 9.92 µg/mL (≈ 22.4 µM) | 12.1 µg/mL (≈ 27.3 µM) | 12 µg/mL (≈ 27.1 µM) | 16.2 µg/mL (≈ 36.6 µM) | – | – | – | –
20 | COc1cc(O)c(C(=O)/C=C/c2ccccc2)cc1CN1CCOCC1 | 14.9 µg/mL (≈ 42.2 µM) | 0.78 µg/mL (≈ 2.21 µM) | 3.5 µg/mL (≈ 9.9 µM) | 0.03 µg/mL (≈ 0.0849 µM) | – | – | – | –
21 | CCOc1cc(O)c(C(=O)/C=C/c2ccccc2)cc1CN1CCOCC1 | – | 6.72 µg/mL (≈ 18.3 µM) | 9.92 µg/mL (≈ 27 µM) | 5.24 µg/mL (≈ 14.3 µM) | inactive | – | – | –
22 | Cc1ccsc1/C=C/C(=O)c1cccc(O)c1CN1CCOCC1 | 5.7 µg/mL (≈ 16.6 µM) | 2.73 µg/mL (≈ 7.95 µM) | 1.64 µg/mL (≈ 4.78 µM) | 1.12 µg/mL (≈ 3.26 µM) | – | – | – | –
23 | COc1ccc(C(=O)/C=C/c2ccccn2)c(O)c1CN1CCOCC1 | 3.41 µg/mL (≈ 9.62 µM) | 10.5 µg/mL (≈ 29.7 µM) | 1.13 µg/mL (≈ 3.19 µM) | 0.25 µg/mL (≈ 0.705 µM) | – | – | – | –
24 | COc1ccc(/C=C/C(=O)c2cccc(C)c2)c(CN2CCOCC2)c1O | 1.12 µg/mL (≈ 3.05 µM) | 0.66 µg/mL (≈ 1.8 µM) | 0.6 µg/mL (≈ 1.63 µM) | 0.42 µg/mL (≈ 1.14 µM) | – | – | – | –
25 | CCOc1cc(O)c(C(=O)/C=C/c2ccccn2)cc1CN1CCOCC1 | 5.72 µg/mL (≈ 15.5 µM) | 3.14 µg/mL (≈ 8.52 µM) | 5.55 µg/mL (≈ 15.1 µM) | 4.13 µg/mL (≈ 11.2 µM) | – | – | – | –
26 | O=C(/C=C/c1ccccn1)c1cc(CN2CCOCC2)c(O)c(CN2CCOCC2)c1 | 2.31 µg/mL (≈ 5.45 µM) | 1.72 µg/mL (≈ 4.06 µM) | 2.27 µg/mL (≈ 5.36 µM) | 1.34 µg/mL (≈ 3.16 µM) | – | – | – | –
27 | O=C(/C=C/c1cccs1)c1cccc(O)c1CN1CCOCC1 | 2.84 µg/mL (≈ 8.62 µM) | 1.09 µg/mL (≈ 3.31 µM) | 2.15 µg/mL (≈ 6.53 µM) | 1.66 µg/mL (≈ 5.04 µM) | – | – | – | –
28 | COc1ccc(/C=C/C(=O)c2cc(CN3CCOCC3)c(OC)cc2O)cc1 | 9.6 µg/mL (≈ 25 µM) | 8.11 µg/mL (≈ 21.2 µM) | 6.58 µg/mL (≈ 17.2 µM) | 2.74 µg/mL (≈ 7.15 µM) | – | – | – | –
29 | COc1cc(O)c(C(=O)/C=C/c2cccnc2)cc1CN1CCOCC1 | – | 0.84 µg/mL (≈ 2.37 µM) | 4.64 µg/mL (≈ 13.1 µM) | 0.1 µg/mL (≈ 0.282 µM) | inactive | – | – | –
30 | O=C(/C=C/c1ccco1)c1cccc(O)c1CN1CCOCC1 | 5.63 µg/mL (≈ 18 µM) | 3.8 µg/mL (≈ 12.1 µM) | 5.77 µg/mL (≈ 18.4 µM) | 4.7 µg/mL (≈ 15 µM) | – | – | – | –
31 | CCOc1cc(O)c(C(=O)/C=C/c2sccc2C)cc1CN1CCOCC1 | – | – | – | – | inactive | inactive | inactive | inactive
32 | CC(C)=CCOc1ccc(C(=O)/C=C/c2sccc2C)c(O)c1CN1CCOCC1 | 8.43 µg/mL (≈ 19.7 µM) | – | 7.21 µg/mL (≈ 16.9 µM) | 3.19 µg/mL (≈ 7.46 µM) | – | inactive | – | –
33 | O=C(/C=C/c1ccccn1)c1ccc(O)c(CN2CCOCC2)c1 | 0.73 µg/mL (≈ 2.25 µM) | 0.31 µg/mL (≈ 0.956 µM) | 0.3 µg/mL (≈ 0.925 µM) | 0.12 µg/mL (≈ 0.37 µM) | – | – | – | –
34 | O=C(/C=C/c1ccncc1)c1ccc(O)c(CN2CCOCC2)c1 | 0.74 µg/mL (≈ 2.28 µM) | 0.1 µg/mL (≈ 0.308 µM) | 0.41 µg/mL (≈ 1.26 µM) | 0.15 µg/mL (≈ 0.462 µM) | – | – | – | –
35 | O=C(/C=C/c1ccncc1)c1ccc(CN2CCOCC2)c(O)c1 | 1.95 µg/mL (≈ 6.01 µM) | 1.87 µg/mL (≈ 5.76 µM) | 2.62 µg/mL (≈ 8.08 µM) | 1.23 µg/mL (≈ 3.79 µM) | – | – | – | –
36 | O=C(/C=C/c1cccnc1)c1ccc(CN2CCOCC2)c(O)c1 | 2.17 µg/mL (≈ 6.69 µM) | 0.9 µg/mL (≈ 2.77 µM) | 1.17 µg/mL (≈ 3.61 µM) | 0.67 µg/mL (≈ 2.07 µM) | – | – | – | –

Source: ChEMBL document CHEMBL1155815, “Design, synthesis, and biological evaluation of Mannich bases of heterocyclic chalcone analogs as cytotoxic agents” (Bioorg Med Chem, 2008)
